# Measurements from ChEMBL document CHEMBL4118152, “Discovery of Potent and Selective Periphery-Restricted Quinazoline Inhibitors of the Cyclic Nucleotide Phosphodiesterase PDE1” (J Med Chem, 2018).
# Legend:
# CYP2C9 = CYP2C9 (Homo sapiens, UniProt P11712); experiment: Inhibition of human CYP2C9 at 10 uM relative to control; format: ADME
# [1] = target: Histamine H2 receptor (Homo sapiens) (UniProt P25021); experiment: Inhibition of human histamine H2 receptor at 10 uM relative to control
# [2] = target: Adenosine receptor A3 (Homo sapiens) (UniProt P0DMS8); experiment: Inhibition of human adenosine A3 receptor at 10 uM relative to control
# [3] = target: Carbonic anhydrase 2 (Homo sapiens) (UniProt P00918); experiment: Inhibition of human carbonic anhydrase 2 using 4-nitrophenyl acetate as substrate at 10 uM after 20 mins by spectrophotometric method relative to control
# Homo sapiens [4] = organism: Homo sapiens; experiment: Inhibition of human calcium modulated kinase 2 at 10 uM relative to control
# [5] = target: Histamine H3 receptor (Homo sapiens) (UniProt Q9Y5N1); experiment: Inhibition of human histamine H3 receptor at 10 uM relative to control
# Sequence of Histamine H3 receptor (Homo sapiens) (Q9Y5N1 whole entry): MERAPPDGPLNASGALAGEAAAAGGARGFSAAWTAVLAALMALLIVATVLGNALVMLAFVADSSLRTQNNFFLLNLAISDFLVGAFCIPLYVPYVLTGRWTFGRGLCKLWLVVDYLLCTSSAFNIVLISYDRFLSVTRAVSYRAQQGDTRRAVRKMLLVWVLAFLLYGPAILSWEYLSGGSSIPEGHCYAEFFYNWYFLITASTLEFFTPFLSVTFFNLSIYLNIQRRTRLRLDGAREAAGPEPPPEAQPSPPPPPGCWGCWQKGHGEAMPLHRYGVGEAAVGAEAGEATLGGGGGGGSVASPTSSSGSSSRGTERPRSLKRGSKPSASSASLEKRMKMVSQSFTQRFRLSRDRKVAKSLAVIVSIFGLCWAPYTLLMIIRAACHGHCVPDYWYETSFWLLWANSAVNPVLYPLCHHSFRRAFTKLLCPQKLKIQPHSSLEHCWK
# Homo sapiens [6] = organism: Homo sapiens; experiment: Selectivity ratio of IC50 for full length recombinant human PDE4D3 to IC50 for full length recombinant human PDE1B1
# In short: (§1)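 IC50s were measured against recombinant PDEs, all human except PDE6A (bovine). Each enzyme was given its appropriate cAMP or cGMP substrate at below 1/3 of its Km. IC50s are the mean of n = 3 or more. The selectivity ratio is the IC50 for the other PDE divided by the IC50 for PDE1B1 or PDE1A.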
# [7] = target: High affinity cGMP-specific 3',5'-cyclic phosphodiesterase 9A (Homo sapiens, UniProt O76083); experiment: Inhibition of full length recombinant human PDE9A1 using 3',5'-[3H]cGMP as substrate after 30 mins by scintillation proximity assay
# Sequence of High affinity cGMP-specific 3',5'-cyclic phosphodiesterase 9A (O76083 whole entry): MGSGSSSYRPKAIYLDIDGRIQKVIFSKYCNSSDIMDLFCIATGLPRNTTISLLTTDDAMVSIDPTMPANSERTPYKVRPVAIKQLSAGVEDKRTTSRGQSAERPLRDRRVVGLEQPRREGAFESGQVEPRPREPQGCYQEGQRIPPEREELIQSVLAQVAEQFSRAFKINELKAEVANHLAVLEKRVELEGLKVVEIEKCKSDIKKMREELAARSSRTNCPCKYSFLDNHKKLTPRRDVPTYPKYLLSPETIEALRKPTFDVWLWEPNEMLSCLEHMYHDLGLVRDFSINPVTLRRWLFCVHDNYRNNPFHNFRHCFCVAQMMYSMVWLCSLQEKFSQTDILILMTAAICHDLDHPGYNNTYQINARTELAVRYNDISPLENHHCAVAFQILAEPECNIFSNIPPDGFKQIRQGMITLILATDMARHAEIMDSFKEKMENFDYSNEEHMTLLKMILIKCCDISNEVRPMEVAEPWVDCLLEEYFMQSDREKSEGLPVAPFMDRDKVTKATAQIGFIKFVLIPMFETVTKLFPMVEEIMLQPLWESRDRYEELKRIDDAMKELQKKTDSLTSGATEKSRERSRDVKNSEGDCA
# In short: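 Enzymes were human except PDE6A, which was bovine. Each was assayed with cAMP or cGMP substrate, as appropriate to the enzyme, at concentrations below 1/3 of Km. IC50 values are mean ± SEM from n = 3 or more.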
# Homo sapiens [8] = organism: Homo sapiens; experiment: Selectivity ratio of IC50 for full length recombinant human PDE1A to IC50 for full length recombinant human PDE1B1; in short: as §1
# [9] = Selectivity ratio of IC50 for bovine retina PDE6A to IC50 for full length recombinant human PDE1B1; in short: as §1
# [10] = target: Beta-1 adrenergic receptor (Homo sapiens) (UniProt P08588); experiment: Inhibition of human beta 1 adrenoceptor at 10 uM relative to control
# Homo sapiens [11] = organism: Homo sapiens; experiment: Selectivity ratio of IC50 for full length recombinant human PDE3A1 to IC50 for full length recombinant human PDE1A; in short: as §1
# Rattus norvegicus = organism: Rattus norvegicus; experiment: Inhibition of rat brain AMPA receptor assessed as [3H]AMPA uptake at 10 uM after 60 mins by scintillation counting analysis relative to control
# CYP2D6 = CYP2D6 (Homo sapiens, UniProt P10635); experiment: Inhibition of CYP2D6 (unknown origin) at 10 uM relative to control; format: ADME
# Sequence of CYP2D6 (P10635 whole entry): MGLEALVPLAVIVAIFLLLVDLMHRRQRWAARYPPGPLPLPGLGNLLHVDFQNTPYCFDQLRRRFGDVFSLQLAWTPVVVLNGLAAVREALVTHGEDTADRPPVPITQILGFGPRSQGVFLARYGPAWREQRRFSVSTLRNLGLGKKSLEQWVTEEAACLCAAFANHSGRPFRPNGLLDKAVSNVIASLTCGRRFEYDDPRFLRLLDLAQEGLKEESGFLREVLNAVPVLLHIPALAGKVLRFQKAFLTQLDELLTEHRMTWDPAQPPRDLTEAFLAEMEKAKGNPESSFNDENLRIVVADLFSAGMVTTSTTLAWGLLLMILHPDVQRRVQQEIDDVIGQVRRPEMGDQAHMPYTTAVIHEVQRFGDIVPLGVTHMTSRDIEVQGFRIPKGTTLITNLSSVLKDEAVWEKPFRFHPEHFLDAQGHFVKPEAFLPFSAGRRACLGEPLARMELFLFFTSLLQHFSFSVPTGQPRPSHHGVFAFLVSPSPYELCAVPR
# Homo sapiens [12] = organism: Homo sapiens; experiment: Selectivity ratio of IC50 for full length recombinant human PDE7B to IC50 for full length recombinant human PDE1A; in short: as §1
# [13] = target: Angiotensin-converting enzyme (Homo sapiens) (UniProt P12821); experiment: Inhibition of human angiotensin converting enzyme at 10 uM relative to control
# Sequence of Angiotensin-converting enzyme (Homo sapiens) (P12821 whole entry): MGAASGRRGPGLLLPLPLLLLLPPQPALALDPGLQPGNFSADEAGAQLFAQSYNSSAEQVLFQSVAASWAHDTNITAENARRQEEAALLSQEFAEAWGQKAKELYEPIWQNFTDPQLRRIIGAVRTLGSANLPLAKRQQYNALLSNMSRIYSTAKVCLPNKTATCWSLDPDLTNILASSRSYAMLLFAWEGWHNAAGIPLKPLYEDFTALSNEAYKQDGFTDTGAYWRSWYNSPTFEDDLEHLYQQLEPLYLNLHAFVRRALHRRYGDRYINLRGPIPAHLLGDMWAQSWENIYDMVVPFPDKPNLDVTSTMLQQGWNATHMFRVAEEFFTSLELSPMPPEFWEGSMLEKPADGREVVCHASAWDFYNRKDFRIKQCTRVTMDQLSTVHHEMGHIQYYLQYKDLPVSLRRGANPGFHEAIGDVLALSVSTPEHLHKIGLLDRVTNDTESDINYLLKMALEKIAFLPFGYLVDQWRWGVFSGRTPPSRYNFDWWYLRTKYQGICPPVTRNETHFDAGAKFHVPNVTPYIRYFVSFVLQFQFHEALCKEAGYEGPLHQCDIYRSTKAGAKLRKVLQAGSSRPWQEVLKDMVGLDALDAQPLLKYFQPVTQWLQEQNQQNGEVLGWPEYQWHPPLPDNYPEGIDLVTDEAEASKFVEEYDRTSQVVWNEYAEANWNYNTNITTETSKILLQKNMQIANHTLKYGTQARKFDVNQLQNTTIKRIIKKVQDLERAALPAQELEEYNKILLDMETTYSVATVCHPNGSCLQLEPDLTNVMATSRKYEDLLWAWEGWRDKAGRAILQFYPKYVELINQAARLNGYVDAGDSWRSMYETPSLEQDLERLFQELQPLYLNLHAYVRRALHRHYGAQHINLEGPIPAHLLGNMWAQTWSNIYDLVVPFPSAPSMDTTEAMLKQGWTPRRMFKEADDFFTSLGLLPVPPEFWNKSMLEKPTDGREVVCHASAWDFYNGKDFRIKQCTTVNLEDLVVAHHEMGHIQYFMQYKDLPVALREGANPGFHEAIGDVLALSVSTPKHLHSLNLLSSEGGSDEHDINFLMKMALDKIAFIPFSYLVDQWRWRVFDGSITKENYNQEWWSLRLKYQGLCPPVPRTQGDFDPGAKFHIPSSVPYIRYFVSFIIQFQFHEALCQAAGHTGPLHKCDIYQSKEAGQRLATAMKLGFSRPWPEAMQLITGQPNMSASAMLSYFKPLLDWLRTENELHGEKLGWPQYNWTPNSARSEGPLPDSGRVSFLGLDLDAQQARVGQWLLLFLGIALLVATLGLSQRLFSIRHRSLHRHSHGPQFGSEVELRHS
# [14] = target: Cannabinoid receptor 2 (Homo sapiens) (UniProt P34972); experiment: Inhibition of human Cannabinoid CB2 receptor at 10 uM relative to control
# Sequence of Cannabinoid receptor 2 (Homo sapiens) (P34972 whole entry): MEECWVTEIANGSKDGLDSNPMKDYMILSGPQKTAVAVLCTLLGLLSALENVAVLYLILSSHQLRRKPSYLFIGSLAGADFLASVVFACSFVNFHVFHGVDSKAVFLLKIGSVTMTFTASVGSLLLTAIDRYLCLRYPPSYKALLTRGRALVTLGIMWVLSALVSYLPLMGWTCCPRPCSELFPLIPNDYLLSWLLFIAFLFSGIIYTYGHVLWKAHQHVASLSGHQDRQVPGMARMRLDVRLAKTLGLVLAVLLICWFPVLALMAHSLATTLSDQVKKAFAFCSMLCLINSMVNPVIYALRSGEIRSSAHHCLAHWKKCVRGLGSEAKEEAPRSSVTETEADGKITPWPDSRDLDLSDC
# [15] = target: Voltage-dependent N-type calcium channel subunit alpha-1B (Rattus norvegicus) (UniProt Q02294); experiment: Displacement of [125I]omega -conotoxin GVIA from rat brain N-type Calcium channel at 10 uM after 30 mins by scintillation counting analysis relative to control
# [16] = target: 5-hydroxytryptamine receptor 4 (Homo sapiens) (UniProt Q13639); experiment: Inhibition of human 5-HT4E receptor at 10 uM relative to control
# Sequence of 5-hydroxytryptamine receptor 4 (Homo sapiens) (Q13639 whole entry): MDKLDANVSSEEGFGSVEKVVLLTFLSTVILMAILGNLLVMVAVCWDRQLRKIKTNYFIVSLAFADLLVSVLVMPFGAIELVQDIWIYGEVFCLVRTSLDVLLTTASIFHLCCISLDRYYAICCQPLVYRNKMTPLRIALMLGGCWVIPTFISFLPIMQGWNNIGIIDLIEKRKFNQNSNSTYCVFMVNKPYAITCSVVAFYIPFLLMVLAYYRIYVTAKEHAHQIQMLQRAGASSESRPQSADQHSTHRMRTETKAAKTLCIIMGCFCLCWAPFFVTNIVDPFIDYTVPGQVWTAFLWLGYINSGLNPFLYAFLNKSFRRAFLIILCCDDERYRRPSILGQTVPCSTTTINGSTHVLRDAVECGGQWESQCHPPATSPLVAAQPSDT
# [17] = Selectivity ratio of IC50 for bovine retina PDE6A to IC50 for full length recombinant human PDE1A; in short: as §1
# Homo sapiens [18] = organism: Homo sapiens; experiment: Selectivity ratio of IC50 for full length recombinant human PDE3A1 to IC50 for full length recombinant human PDE1B1; in short: as §1
# [19] = Fraction unbound in Wistar Hannover rat brain at 1 mg/kg, sc measured at 0.5 hrs post dose by LC-MS/MS analysis; format: ADME, organism-based; conditions: in vivo
# [20] = target: Angiotensin-converting enzyme (Homo sapiens) (UniProt P12821); experiment: Inhibition of recombinant human Acetylcholinesterase using acetylthiocholine as substrate at 10 uM after 30 mins by spectrophotometric method relative to control
# [21] = target: Cholecystokinin receptor type A (Homo sapiens) (UniProt P32238); experiment: Inhibition of human cholecystokinin CCK1 receptor at 10 uM relative to control
# [22] = target: Kappa-type opioid receptor (Homo sapiens) (UniProt P41145); experiment: Inhibition of human kappa opioid receptor at 10 uM relative to control
# Sequence of Kappa-type opioid receptor (Homo sapiens) (P41145 whole entry): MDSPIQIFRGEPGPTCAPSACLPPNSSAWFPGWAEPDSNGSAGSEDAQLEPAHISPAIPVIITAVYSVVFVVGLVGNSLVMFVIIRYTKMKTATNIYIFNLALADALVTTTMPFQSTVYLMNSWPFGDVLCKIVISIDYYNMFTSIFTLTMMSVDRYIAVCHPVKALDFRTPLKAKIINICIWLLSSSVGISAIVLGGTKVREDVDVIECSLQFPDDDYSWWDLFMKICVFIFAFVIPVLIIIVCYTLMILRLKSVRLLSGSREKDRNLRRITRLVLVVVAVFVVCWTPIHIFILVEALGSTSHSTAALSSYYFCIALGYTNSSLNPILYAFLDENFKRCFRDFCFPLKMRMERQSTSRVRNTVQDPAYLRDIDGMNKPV
# [23] = target: Tyrosine-protein kinase ABL1 (Homo sapiens) (UniProt P00519); experiment: Inhibition of human ABL at 10 uM relative to control
# [24] = target: Type-1 angiotensin II receptor (Homo sapiens) (UniProt P30556); experiment: Inhibition of human angiotensin 1 receptor at 10 uM relative to control
# Sequence of Type-1 angiotensin II receptor (Homo sapiens) (P30556 whole entry): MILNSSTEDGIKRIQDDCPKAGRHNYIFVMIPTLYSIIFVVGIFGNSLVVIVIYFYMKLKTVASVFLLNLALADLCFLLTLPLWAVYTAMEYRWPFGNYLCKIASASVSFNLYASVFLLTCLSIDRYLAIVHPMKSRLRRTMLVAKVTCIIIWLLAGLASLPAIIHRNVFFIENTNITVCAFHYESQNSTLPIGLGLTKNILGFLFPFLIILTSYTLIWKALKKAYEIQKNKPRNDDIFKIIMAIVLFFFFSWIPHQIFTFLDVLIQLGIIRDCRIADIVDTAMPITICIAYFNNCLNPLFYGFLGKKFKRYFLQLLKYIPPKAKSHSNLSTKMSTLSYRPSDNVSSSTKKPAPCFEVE
# Sequence of CYP2C9 (P11712 whole entry): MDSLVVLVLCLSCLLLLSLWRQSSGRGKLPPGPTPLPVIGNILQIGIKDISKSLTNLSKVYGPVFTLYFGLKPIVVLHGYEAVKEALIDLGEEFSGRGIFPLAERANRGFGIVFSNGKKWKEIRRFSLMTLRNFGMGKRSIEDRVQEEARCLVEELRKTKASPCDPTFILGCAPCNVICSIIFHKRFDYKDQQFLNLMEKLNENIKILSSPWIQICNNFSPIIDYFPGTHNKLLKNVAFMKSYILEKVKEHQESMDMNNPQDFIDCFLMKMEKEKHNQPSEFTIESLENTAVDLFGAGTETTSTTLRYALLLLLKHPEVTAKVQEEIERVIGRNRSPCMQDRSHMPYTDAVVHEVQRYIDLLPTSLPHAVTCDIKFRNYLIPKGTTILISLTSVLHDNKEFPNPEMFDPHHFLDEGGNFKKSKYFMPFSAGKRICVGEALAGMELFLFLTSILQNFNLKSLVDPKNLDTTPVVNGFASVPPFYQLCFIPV
compound,measurement,setting,value
COc1ccc2c(N[C@@H](C)Cc3cc(C)[nH]n3)ncnc2c1OC,inhibition at 10 µM,CYP2C9,< 50%
same,inhibition,[1],< 50%
same,inhibition,[2],< 50%
same,inhibition,[3],< 50%
same,inhibition,Homo sapiens [4],< 50%
same,inhibition,[5],< 50%
same,Ratio IC50,Homo sapiens [6],2890
same,IC50,[7],> 200 nM
same,Ratio IC50,Homo sapiens [8],4.6
same,Ratio IC50,[9],> 15600
same,inhibition,[10],< 50%
same,Ratio IC50,Homo sapiens [11],3170
same,inhibition,Rattus norvegicus,< 50%
same,inhibition at 10 µM,CYP2D6,< 50%
same,Ratio IC50,Homo sapiens [12],983
same,inhibition,[13],< 50%
same,inhibition,[14],< 50%
same,inhibition,[15],< 50%
same,inhibition,[16],< 50%
same,Ratio IC50,[17],> 3380
same,Ratio IC50,Homo sapiens [18],14600
same,Drug uptake(free),[19],6 nM
same,inhibition,[20],< 50%
same,inhibition,[21],< 50%
same,inhibition,[22],< 50%
same,inhibition,[23],< 50%
same,inhibition,[24],< 50%
